Laboratory results taken from ChEMBL document CHEMBL1150354, “'Hybrid' benzofuran-benzopyran congeners as rigid analogs of hallucinogenic phenethylamines” (Bioorg Med Chem, 2008).
pEC50, pKi: −log10 of the molar value.

What was measured:
[1] = biological target: T1, 5-hydroxytryptamine receptor 2A (Rattus norvegicus, UniProt P14842); assay: Displacement of [3H]ketanserin from rat 5HT2A receptor expressed in mouse NIH3T3 cells; type: cell-based
Summary of the method: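 Membranes came from NIH-3T3 cells stably expressing rat 5-HT2A receptor (GF-6, 5500 fmol/mg). Competition used 0.5nM [3H]-ketanserin against increasing test compound concentrations (ca. 10 pM - 10 μM). Curves were fitted to give Ki, reported as mean (SEM) over n experiments.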

[2] = biological target: 5-hydroxytryptamine receptor 2A (Rattus norvegicus) (UniProt P14842); assay: Intrinsic activity at rat 5HT2A receptor expressed in mouse NIH3T3 cells assessed as stimulation of inositol phosphate accumulation relative to serotonin; type: functional, cell-based
Summary of the method: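 NIH-3T3 cells stably expressing rat 5-HT2A receptor (GF-6, 5500 fmol/mg), kept in DMEM with 300 μg/ml G-418. Read-out was stimulated radiolabeled inositol phosphate accumulation. Each plate normalized to water-stimulated wells (0%) and 10 μM serotonin (100%). EC50 and intrinsic activity given as mean (SEM) over n experiments.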

[3] = biological target: T1, 5-hydroxytryptamine receptor 2A; assay: Agonist activity at rat 5HT2A receptor expressed in mouse NIH3T3 cells assessed as stimulation of inositol phosphate accumulation; type: functional, cell-based
Summary of the method: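 Read-out was stimulated radiolabeled inositol phosphate accumulation. Each plate normalized to water-stimulated wells (0%) and 10 μM serotonin (100%). EC50 and intrinsic activity given as mean (SEM) over n experiments.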

Rattus norvegicus [4] = assay: Hallucinogenic activity in D-lysergic acid N,N-diethylamide-trained Sprague-Dawley rat assessed as disrupted behavior at 0.17 mg/kg, ip after 30 mins by two-lever drug discrimination assay; type: functional; settings: route intraperitoneal
Summary of the method: (§1)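 Male Sprague-Dawley rats (200-220 g at start) trained to discriminate LSD tartrate (186 nmol/kg; 0.08 mg/kg, ip) from saline, FR50 food reinforcement, two levers. Test drug given ip 30 min before an extinction session. A session was scored as disruption if 50 presses on one lever were not completed within 5 min. %D is the percentage of rats disrupted at each dose.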

Rattus norvegicus [5] = assay: Hallucinogenic activity in D-lysergic acid N,N-diethylamide-trained Sprague-Dawley rat assessed as disrupted behavior at 0.35 mg/kg, ip after 30 mins by two-lever drug discrimination assay; type: functional; settings: route intraperitoneal; summary of the method: as §1
Rattus norvegicus [6] = assay: Hallucinogenic activity in D-lysergic acid N,N-diethylamide-trained Sprague-Dawley rat assessed as disrupted behavior at 0.69 mg/kg, ip after 30 mins by two-lever drug discrimination assay; type: functional; settings: route intraperitoneal; summary of the method: as §1
Rattus norvegicus [7] = assay: Hallucinogenic activity in D-lysergic acid N,N-diethylamide-trained Sprague-Dawley rat assessed as selection of drug-appropriate lever at 0.17 mg/kg, ip after 30 mins by two-lever drug discrimination assay; type: functional; settings: route intraperitoneal
Summary of the method: (§2)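 Male Sprague-Dawley rats (200-220 g at start) trained to discriminate LSD (0.08 mg/kg ip) from saline, FR50 food-reinforced two-lever task, training to ≥85% accuracy on 8 of 10 sessions. Test drug given ip 30 min before an extinction session, ended at 50 presses on one lever. %SDL is the percentage of rats choosing the drug lever per dose. Treatments randomized.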

Rattus norvegicus [8] = assay: Hallucinogenic activity in D-lysergic acid N,N-diethylamide-trained Sprague-Dawley rat assessed as selection of drug-appropriate lever at 0.35 mg/kg, ip after 30 mins by two-lever drug discrimination assay; type: functional; settings: route intraperitoneal; summary of the method: as §2
Rattus norvegicus [9] = assay: Hallucinogenic activity in D-lysergic acid N,N-diethylamide-trained Sprague-Dawley rat assessed as selection of drug-appropriate lever at 0.69 mg/kg, ip after 30 mins by two-lever drug discrimination assay; type: functional; settings: route intraperitoneal; summary of the method: as §2
Rattus norvegicus [10] = assay: Hallucinogenic potency in ip dosed D-lysergic acid N,N-diethylamide-trained Sprague-Dawley rat after 30 mins; type: functional; settings: 0.5 h
Rattus norvegicus [11] = assay: Hallucinogenic activity in D-lysergic acid N,N-diethylamide-trained Sprague-Dawley rat assessed as disrupted behavior at 0.25 mg/kg, ip after 30 mins by two-lever drug discrimination assay; type: functional; settings: route intraperitoneal; summary of the method: as §1
Rattus norvegicus [12] = assay: Hallucinogenic activity in D-lysergic acid N,N-diethylamide-trained Sprague-Dawley rat assessed as disrupted behavior at 0.38 mg/kg, ip after 30 mins by two-lever drug discrimination assay; type: functional; settings: route intraperitoneal; summary of the method: as §1
Rattus norvegicus [13] = assay: Hallucinogenic activity in D-lysergic acid N,N-diethylamide-trained Sprague-Dawley rat assessed as disrupted behavior at 0.50 mg/kg, ip after 30 mins by two-lever drug discrimination assay; type: functional; settings: dose 0.5 mg/kg; route intraperitoneal; summary of the method: as §1
Rattus norvegicus [14] = assay: Hallucinogenic activity in D-lysergic acid N,N-diethylamide-trained Sprague-Dawley rat assessed as selection of drug-appropriate lever at 0.25 mg/kg, ip after 30 mins by two-lever drug discrimination assay; type: functional; settings: route intraperitoneal; summary of the method: as §2
Rattus norvegicus [15] = assay: Hallucinogenic activity in D-lysergic acid N,N-diethylamide-trained Sprague-Dawley rat assessed as selection of drug-appropriate lever at 0.38 mg/kg, ip after 30 mins by two-lever drug discrimination assay; type: functional; settings: route intraperitoneal; summary of the method: as §2
Rattus norvegicus [16] = assay: Hallucinogenic activity in D-lysergic acid N,N-diethylamide-trained Sprague-Dawley rat assessed as selection of drug-appropriate lever at 0.50 mg/kg, ip after 30 mins by two-lever drug discrimination assay; type: functional; settings: dose 0.5 mg/kg; route intraperitoneal; summary of the method: as §2
Rattus norvegicus [17] = assay: Hallucinogenic activity in D-lysergic acid N,N-diethylamide-trained Sprague-Dawley rat assessed as disrupted behavior at 0.09 mg/kg, ip after 30 mins by two-lever drug discrimination assay; type: functional; settings: route intraperitoneal; summary of the method: as §1
Rattus norvegicus [18] = assay: Hallucinogenic activity in D-lysergic acid N,N-diethylamide-trained Sprague-Dawley rat assessed as selection of drug-appropriate lever at 0.09 mg/kg, ip after 30 mins by two-lever drug discrimination assay; type: functional; settings: route intraperitoneal; summary of the method: as §2

5-hydroxytryptamine receptor 2A (Rattus norvegicus), sequence (P14842 whole entry): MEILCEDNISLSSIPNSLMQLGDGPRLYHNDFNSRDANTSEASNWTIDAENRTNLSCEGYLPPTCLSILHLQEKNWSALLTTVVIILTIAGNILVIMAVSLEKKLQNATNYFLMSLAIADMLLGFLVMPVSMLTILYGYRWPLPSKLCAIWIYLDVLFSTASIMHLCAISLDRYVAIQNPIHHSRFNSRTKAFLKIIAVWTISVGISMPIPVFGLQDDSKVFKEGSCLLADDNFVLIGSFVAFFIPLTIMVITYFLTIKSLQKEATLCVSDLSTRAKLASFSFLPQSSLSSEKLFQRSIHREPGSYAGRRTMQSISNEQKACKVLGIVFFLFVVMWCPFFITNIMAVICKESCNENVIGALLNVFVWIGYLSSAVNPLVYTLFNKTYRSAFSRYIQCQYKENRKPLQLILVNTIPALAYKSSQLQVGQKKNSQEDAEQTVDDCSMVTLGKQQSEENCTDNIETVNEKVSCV
T1 sequence (P14842 whole entry): as above

Structure (SMILES): CC(N)Cc1c2c(c(Br)c3c1OCC3)OCC2 (centres undefined)
- pKi [1]: 9.00
- Intrinsic activity [2]: 88%

Structure (SMILES): CC(N)Cc1c2c(c(Br)c3ccoc13)OCCC2 (centres undefined)
- pKi [1]: 9.00
- pEC50 [3]: 7.89
- Intrinsic activity [2]: 102%

Structure (SMILES): NCCc1c2c(c(Br)c3c1OCCC3)OCC2
- pKi [1]: 8.08
- pEC50 [3]: 6.84
- Intrinsic activity [2]: 64%

Structure (SMILES): CC(N)Cc1c2c(c(Br)c3c1OCCC3)OCC2 (centres undefined)
- pKi [1]: 8.28
- pEC50 [3]: 7.11
- Intrinsic activity [2]: 74%
- Activity (Rattus norvegicus [4]): 17%
- Activity (Rattus norvegicus [5]): 0%
- Activity (Rattus norvegicus [6]): 0%
- Activity (Rattus norvegicus [7]): 10%
- Activity (Rattus norvegicus [8]): 41%
- Activity (Rattus norvegicus [9]): 80%
- ED50 (Rattus norvegicus [10]): 1.16 µmol/kg

Structure (SMILES): COc1cc(CC(C)N)c(OC)cc1Br (centres undefined) [BROLAMFETAMINE]
- Activity (Rattus norvegicus [11]): 46%
- Intrinsic activity [2]: 73%
- Activity (Rattus norvegicus [12]): 40%
- Activity (Rattus norvegicus [13]): 36%
- Activity (Rattus norvegicus [14]): 29%
- Activity (Rattus norvegicus [15]): 50%
- Activity (Rattus norvegicus [16]): 89%

Structure (SMILES): NCCc1c2c(c(Br)c3c1OCCC3)OCCC2
- pKi [1]: 8.35
- pEC50 [3]: 6.62
- Intrinsic activity [2]: 61%

Structure (SMILES): NCCc1c2c(c(Br)c3c1OCC3)OCCC2
- pKi [1]: 7.96
- pEC50 [3]: 8.03
- Intrinsic activity [2]: 61%

Structure (SMILES): CC(N)Cc1c2c(c(Br)c3c1OCCC3)OCCC2 (centres undefined)
- pKi [1]: 8.51
- pEC50 [3]: 6.59
- Intrinsic activity [2]: 72%

Structure (SMILES): CC(N)Cc1c2c(c(Br)c3c1OCC3)OCCC2 (centres undefined)
- pKi [1]: 8.44
- pEC50 [3]: 7.72
- Intrinsic activity [2]: 86%
- Activity (Rattus norvegicus [17]): 0%
- Activity (Rattus norvegicus [4]): 0%
- Activity (Rattus norvegicus [5]): 0%
- Activity (Rattus norvegicus [18]): 33%
- Activity (Rattus norvegicus [7]): 54%
- Activity (Rattus norvegicus [8]): 83%
- ED50 (Rattus norvegicus [10]): 0.38 µmol/kg
